An excerpt weighted towards active compounds, which were near 1.6% of everything screened.
Hep lipid drop: hepatic lipid droplet formation modulation; inhibition, % at 6.5 µM; AID 1656; AML12 mouse hepatocytes, oleate lipid droplets, BODIPY imaging; actives 0.4% (n = 240,000);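 active = lipid droplet intensity inhibited by at least 50%, with more than 500 cells counted; inconclusive = wells with under 300 cells, treated as cytotoxic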
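System: AML12 hepatocytes (mouse). Probe or stimulus: oleic acid at 100 µM to induce lipid droplet formation. Times: overnight treatment with compound plus oleate. Detection: Image-based BODIPY and DAPI two-channel analysis. Evaluation: percent inhibition of filter-corrected integrated lipid droplet intensity per well.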
TLR9-MyD88 block: inhibitors of human TLR9-MyD88 binding. Q9NR96+Q99836. CHO BLA complementation TLR9-MyD88, CCF4 FRET ratio. inhibition, % at 4.98 µM. actives 0.21% (n = 340,000);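 active = inhibition above the mean over all tested compounds plus 3 SD, cut at about 21% in these data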;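 note: 0% = DMSO only wells and 100% = clavulanate BLA inhibitor control wells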
NOD2 RIPK2 PPI: blocks binding of human NOD2 to RIPK2 | AID 624267 | O43353 | actives 0.38% (n = 360,000) | inhibition, % at 4.98 µM | CHO BLA complementation NOD2-RIPK2, CCF4 ratio; in the data active = inhibition above about 21%;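 note: 0% = vehicle only and 100% = reference blocker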
Target sequence (O43353 whole entry, looked up): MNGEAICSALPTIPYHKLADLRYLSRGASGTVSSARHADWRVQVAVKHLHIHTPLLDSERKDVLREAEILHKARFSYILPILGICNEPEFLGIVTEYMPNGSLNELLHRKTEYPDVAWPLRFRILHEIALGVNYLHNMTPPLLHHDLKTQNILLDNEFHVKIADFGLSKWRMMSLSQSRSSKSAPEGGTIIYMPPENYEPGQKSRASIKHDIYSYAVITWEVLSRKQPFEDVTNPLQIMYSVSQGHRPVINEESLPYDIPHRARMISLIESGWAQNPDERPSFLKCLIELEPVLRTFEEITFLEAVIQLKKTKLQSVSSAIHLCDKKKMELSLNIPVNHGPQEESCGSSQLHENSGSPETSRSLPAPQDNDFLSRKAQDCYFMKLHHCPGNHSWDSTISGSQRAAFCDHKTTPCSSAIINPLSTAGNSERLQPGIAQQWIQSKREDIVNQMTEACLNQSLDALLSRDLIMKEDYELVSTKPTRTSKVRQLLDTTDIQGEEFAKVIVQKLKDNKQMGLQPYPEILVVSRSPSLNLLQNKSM
SR-BI DiI inh: inhibitors of mouse SR-BI mediated HDL lipid uptake; actives 0.96% (n = 320,000); inhibition, % at 12.5 µM; ldlA[mSR-BI] CHO cells, DiI-HDL uptake fluorescence, 3 h;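 active = mean replicate inhibition of at least 70% and a set share of replicates each scoring 70 or more; inconclusive = meets just one of the two criteria; inactive = fails both criteria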;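 note: 0% = median of neutral control wells and 100% = median of positive control wells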
SR-BI uptake up: activators of SR-BI mediated HDL lipid uptake; actives 0.096% (n = 320,000); activation, % at 12.5 µM; CHO ldlA[mSR-BI] cells, DiI-HDL uptake fluorescence, 3 h; 100 = double the neutral-control signal; AID 504775;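 active = mean replicate activation of at least 60% and every replicate at or above 60%; inconclusive = mean or all-replicate condition met, but not both; inactive = mean below 60% and not all replicates reaching 60%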;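 note: 0% = median plate neutral-control signal and 100% = twice that signal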
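system = CHO ldlA[mSR-BI] cells, LDL receptor-null, SR-BI overexpressing | medium = Ham's F12 with 0.5% BSA, HEPES 25 mM, pH 7.4 | probe or stimulus = DiI-HDL 10 µg/mL | compound dosing = single-point compound dose | incubation = compound exposure 3 h, 37 °C | technique = DiI fluorescence, bottom read | read-out = cell-associated DiI fluorescence as measure of HDL uptake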
TLR4 MyD88 comp: TLR4-MyD88 interaction inhibition in cells. O00206+Q99836. HeLa CL3-4 TLR4/MyD88 BLA complementation, FRET ratio. inhibition, % at 8.4 µM. actives 0.18% (n = 200,000); in the data active = inhibition above about 25%;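 note: 0% = vehicle and 100% = reference inhibitor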
* = called active by the depositor; ? = inconclusive; . = no result given.

SMILES	Hep lipid drop	TLR9-MyD88 block	NOD2 RIPK2 PPI	SR-BI DiI inh	SR-BI uptake up	TLR4 MyD88 comp
O=C(N/N=C/c1cc(Br)ccc1O)c1ccncc1	-15.3	15.0	6.1	120.3*	-120.3	.
CC1(C(=O)OCC(=O)NC(=O)NCc2ccccc2)CC1(Cl)Cl (stereo unspecified)	13.0	4.5	-4.4	-62.5	62.5*	11.4
COc1cc(OC)cc(-c2c(C#Cc3ccsc3)c3cc(-c4ccc5cc[nH]c5c4)ccc3n2C)c1	.	1.9	-5.0	72.4*	-72.4	.
C[C@H](CO)N1C[C@H](C)[C@@H](CN(C)C(=O)NC2CCCCC2)Oc2c(NC(=O)c3ccncc3)cccc2C1=O	.	-7.6	3.3	-10.8	10.8	.
Cc1cc(C)nc(-n2nc(C)c(C3(O)C(=O)Nc4ccccc43)c2N)n1 (stereo unspecified)	.	0.2	-15.7	-30.5	30.5	-0.2
CCN1CCN(c2c(Cl)cccc2NC(=O)c2ccc([N+](=O)[O-])cc2)CC1	4.0	10.5	-6.8	25.3	-25.3	9.4
Cn1cc(S(=O)(=O)N2CCN(c3ccccc3F)CC2)c(=O)n(C)c1=O	-2.3	-3.8	-12.7	-3.1	3.1	2.1
CC(=O)C1=NN(c2ccccc2)C(c2cccs2)N1c1ccc(N(C)C)cc1 (stereo unspecified)	-37.8	-2.9	-3.6	-23.5	23.5	-10.0
Cc1ccc(C(=O)Nc2ccccc2C(=O)NCc2ccccc2)cc1	26.8	3.4	-6.9	18.5	-18.5	-0.9
Cc1cc(=O)oc2cc(OCc3cc4c(cc3Cl)OCO4)ccc12	.	1.6	-11.3	82.7*	-82.7	-1.2
O=C(NC(=S)Nc1ccccn1)c1ccc([N+](=O)[O-])cc1	2.5	8.4	7.2	15.5	-15.5	-17.9
C=Cc1cccc(NC(=O)c2ccc(NC(=O)c3ccco3)cc2)c1	2.8	0.6	-8.0	92.4*	-92.4	.
CC(Sc1nc(-c2ccccc2)cc(C(F)(F)F)n1)C(=O)N1CCCC1 (stereo unspecified)	-11.2	-0.6	1.3	65.5	-68.5	-10.1
COc1cc(/C=C2\NC(=S)N(C)C2=O)ccc1OCc1ccccc1F	-6.8	3.9	-2.1	77.2*	-77.2	.
C#CCOCCOCCOCCNc1nc(N2CCN(C(=O)CCCCCCCCCCNC(=O)[C@H](CCCCN)n3cc(C[C@@H](C)CC)nn3)CC2)nc(N2CCN(C(=O)CCCCCCCCCCNC(=O)[C@@H]([C@H](C)O)n3cc(C)nn3)CC2)n1	.	15.4	34.8*	14.3	-14.3	.
COc1ccc(C=NNC(=O)CCCC(=O)NN=Cc2ccc(OC)c(OC)c2)cc1OC	.	7.6	-5.3	17.2	-17.2	.
CC[C@@]1(C(=O)OC)N[C@H](CN(C)C(=O)c2ccc(C(C)(C)C)cc2)[C@@H]2C(=O)N(Cc3ccccc3)C(=O)[C@@H]21	.	-0.7	-2.4	18.9	-18.9	.
CC1C/C(=N\NC(N)=S)c2cc(Cl)ccc2S1 (stereo unspecified)	9.5	.	-1.6	80.1*	-80.1	.
O=C(c1ccc(S(=O)(=O)N2CCCC2)cc1)N1CCCc2ccccc21	.	-2.8	-2.2	77.5*	-77.5	-4.4
CCOC(=O)C1CCN(CCCSc2ccccc2)CC1	.	2.7	4.7	-28.9	28.8	.
O=C(Nc1ccc(N2CCCC2)c(Cl)c1)c1ccc([N+](=O)[O-])cc1	-10.2	-1.2	-2.8	75.1*	-75.1	1.7
CC(=O)C1=C(C)NC(SCC(N)=O)=C(C#N)C1c1ccco1 (stereo unspecified)	-1.4	3.0	-9.0	-22.6	22.6	3.6
Cc1cccc(/C=C/c2onc(C)c2S(=O)(=O)N2CCC(C(=O)NC(C)(C)C)CC2)c1	6.4	4.1	-0.6	76.5*	-76.5	.
CN(C)c1ccc(C=NNC(=O)c2cccc3ccccc23)c(Cl)c1	.	11.7	10.7	75.2*	-75.2	.
C=CCN1C(=O)c2ccccc2NC1c1cc(Br)cs1 (stereo unspecified)	12.8	5.1	2.4	.	.	.
SMILES	Hep lipid drop	TLR9-MyD88 block	NOD2 RIPK2 PPI	SR-BI DiI inh	SR-BI uptake up	TLR4 MyD88 comp
N#C/C(=C/C1=C(N2CCOCC2)C(=C/c2cccc([N+](=O)[O-])c2)/CC1)C(=O)Nc1ccccc1F	.	-0.7	-6.1	66.7	-66.7	.
CC(=O)c1c(C)[nH]c(C(=O)CSc2nnc(-c3ccco3)n2Cc2ccccc2)c1C	.	7.3	-1.9	80.0*	-80.0	3.0
O=C(Nc1cc(-c2ccccc2)nn1-c1ccccc1)c1ccccc1F	.	-4.5	-4.7	47.6	-47.6	.
COC(=O)c1cc(NC(=O)c2cc(-c3ccc(C(F)(F)F)cc3)oc2C(F)(F)F)ccc1N1CCOCC1	33.1	-9.7	-5.8	80.9*	-80.9	.
COc1ccc(S(=O)(=O)N2CCCCCC2)cc1Br	-0.2	-10.4	-10.4	36.9	-36.9	2.0
COc1ccc(NC(=O)CCCNC(=O)Cn2cnc3sc(C)c(C)c3c2=O)c(OC)c1	-6.9	6.4	-4.0	-1.5	1.5	.
CC(Sc1nc(-c2ccccc2)cc(C(F)(F)F)n1)C(=O)N1CCOCC1 (stereo unspecified)	-5.7	2.7	-1.4	92.8*	-92.9	-5.7
Cc1ccc(NS(=O)(=O)c2cccc(C(=O)N/N=C/c3c(C)nn(-c4ccccc4)c3N3CCCC3)c2)c(C)c1	-6.2	-11.6	-12.7	74.2*	-74.2	16.4
CCOc1ccc(OCC)c(NC(=O)Nc2ccc3c(c2)N(C)C(=O)CS3)c1	-26.7	-10.2	-9.0	87.6*	-87.6	-5.2
NC(=O)C(c1ccccc1)c1ccc(C(=O)c2ccccc2)cc1 (stereo unspecified)	-10.0	-11.2	-1.3	13.2	-13.2	.
Cc1c(C=O)c2ccccn2c1C(=O)c1cccs1	-7.2	0.7	2.3	-10.1	10.1	12.5
COc1ccc(O)c(/C=N/Nc2nc(C)cc(-c3ccccc3)n2)c1	.	-5.7	-10.6	87.6*	-87.6	.
CCOc1ccc(C(=O)C(CN2CCOCC2)c2ccccc2)cc1 (stereo unspecified)	20.3	-6.5	6.0	-2.5	2.5	0.2
O=S(=O)(Nc1nc2ccccc2nc1Nc1ccc(N2CCOCC2)cc1)c1cc(Cl)ccc1Cl	-18.2	3.2	-9.8	72.8*	-72.8	2.6
Oc1cc(-c2ccc(N3CCCCC3)nc2)cc2cccnc12	.	15.5	22.3*	64.2	-64.2	.
Cc1cccc(NC(=O)CSc2nc3ccccc3nc2N2CCCCC2)c1	30.9	7.3	0.2	41.2	-41.2	.
S=C(N/N=C/c1ccccc1)N1CCOCC1	5.6	4.7	-4.0	-13.2	13.2	-4.4
Cc1cc(C)cc(NC(=O)c2cc3c(=O)n4ccccc4nc3s2)c1	3.3	4.6	-0.9	78.0*	-78.0	.
COc1ccc(C(=O)N/C(=C/c2cccs2)C(=O)NN)cc1OC	-1.2	-6.9	-4.9	74.6*	-74.6	.
O=C(Nc1ccc(Cl)cc1)c1cc(Br)ccc1OCC(=O)N1CCOCC1	-33.6	13.5	-3.1	82.4*	-82.4	.
COc1cc(OC)cc(-c2sc3ccc(OC)cc3c2C#CCCO)c1	.	1.4	2.5	76.5*	-76.5	.
C=CCOc1ccc2cccc(/C=N/NC(=O)c3cc4cc([N+](=O)[O-])ccc4s3)c2c1	.	9.0	1.2	77.1*	-77.1	11.0
Cc1cccnc1CN1CCN(Cc2nc(Cc3cccc(F)c3)no2)CC1	-9.5	3.8	-12.2	.	.	3.9
